Source: ChEMBL document CHEMBL5058577, “EUbOPEN Chemogenomics Library 2 (Multiplex)” (2022)

Tested on: HEK-293T
Assay: Multiplex assay against HEK293T
Type: toxicity, cell-based
Details: human
Summary of the method: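 Cells stained live at seeding with Hoechst33342, BioTracker Green Microtubule Cytoskeleton Dye, MitoTracker Red and Annexin V Alexa Fluor 680 were imaged on a CQ1 microscope at 37°C and 5% CO2 after compound addition. Their classification by CellPathfinder machine-learning gating ran from Hoechst high-intensity objects versus normal cells, to healthy, pyknosed or fragmented nuclei among normal cells, to mitotic or apoptotic among pyknosed cells. Tubulin, mitochondrial-mass and membrane-permeability phenotypes are per cents of healthy-nucleus cells.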

[1] = 12 h, 1 µM, compound concentration 1 uM, replicate 1
[2] = 12 h, 1 µM, compound concentration 1 uM, replicate 2
[3] = 12 h, 10 µM, compound concentration 10 uM, replicate 1
[4] = 12 h, 10 µM, compound concentration 10 uM, replicate 2
[5] = 24 h, 1 µM, compound concentration 1 uM, replicate 1
[6] = 24 h, 1 µM, compound concentration 1 uM, replicate 2
[7] = 24 h, 10 µM, compound concentration 10 uM, replicate 1
[8] = 24 h, 10 µM, compound concentration 10 uM, replicate 2
[9] = 48 h, 1 µM, compound concentration 1 uM, replicate 1
[10] = 48 h, 1 µM, compound concentration 1 uM, replicate 2
[11] = 48 h, 10 µM, compound concentration 10 uM, replicate 1
[12] = 48 h, 10 µM, compound concentration 10 uM, replicate 2

## N[C@](CC1c2ccccc2Oc2ccccc21)(C(=O)O)[C@H]1C[C@@H]1C(=O)O
[1]
  Population Apoptotic (%): 38%
  Population Fragmented Nuclei (%): 6%
  Population Healthy Nuclei (%): 83%
  Population Hoechst High Intensity Objects (%): 7%
  Population Membrane Permeable-Phenotype (%): 0%
  Population Mitochondria Different-Phenotype (%): 43%
  Population Mitotic Cells (%): 61%
  Population Normal (%): 92%
  Population Pyknosed Nuclei (%): 10%
  Population Tubulin-Different-Phenotype (%): 27%
  Total Cell Count: 447
[2]
  Population Apoptotic (%): 54%
  Population Fragmented Nuclei (%): 7%
  Population Healthy Nuclei (%): 79%
  Population Hoechst High Intensity Objects (%): 5%
  Population Mitochondria Different-Phenotype (%): 58%
  Population Mitotic Cells (%): 45%
  Population Normal (%): 94%
  Population Pyknosed Nuclei (%): 12%
  Population Tubulin-Different-Phenotype (%): 25%
  Total Cell Count: 270
[3]
  Population Apoptotic (%): 32%
  Population Fragmented Nuclei (%): 9%
  Population Healthy Nuclei (%): 78%
  Population Hoechst High Intensity Objects (%): 8%
  Population Membrane Permeable-Phenotype (%): 0%
  Population Mitochondria Different-Phenotype (%): 40%
  Population Mitotic Cells (%): 67%
  Population Normal (%): 91%
  Population Pyknosed Nuclei (%): 12%
  Population Tubulin-Different-Phenotype (%): 23%
  Total Cell Count: 381
[4]
  Population Fragmented Nuclei (%): 4%
  Population Healthy Nuclei (%): 81%
  Population Hoechst High Intensity Objects (%): 7%
  Population Mitochondria Different-Phenotype (%): 66%
  Population Normal (%): 92%
  Population Pyknosed Nuclei (%): 13%
  Population Tubulin-Different-Phenotype (%): 31%
  Total Cell Count: 382
[5]
  Population Apoptotic (%): 21%
  Population Fragmented Nuclei (%): 8%
  Population Healthy Nuclei (%): 81%
  Population Hoechst High Intensity Objects (%): 3%
  Population Membrane Permeable-Phenotype (%): 1%
  Population Mitochondria Different-Phenotype (%): 24%
  Population Mitotic Cells (%): 78%
  Population Normal (%): 96%
  Population Pyknosed Nuclei (%): 10%
  Population Tubulin-Different-Phenotype (%): 15%
  Total Cell Count: 629
[6]
  Population Apoptotic (%): 38%
  Population Fragmented Nuclei (%): 9%
  Population Healthy Nuclei (%): 84%
  Population Hoechst High Intensity Objects (%): 5%
  Population Membrane Permeable-Phenotype (%): 0%
  Population Mitochondria Different-Phenotype (%): 30%
  Population Mitotic Cells (%): 61%
  Population Normal (%): 94%
  Population Pyknosed Nuclei (%): 6%
  Population Tubulin-Different-Phenotype (%): 16%
  Total Cell Count: 368
[7]
  Population Apoptotic (%): 29%
  Population Fragmented Nuclei (%): 10%
  Population Healthy Nuclei (%): 79%
  Population Hoechst High Intensity Objects (%): 5%
  Population Membrane Permeable-Phenotype (%): 0%
  Population Mitochondria Different-Phenotype (%): 30%
  Population Mitotic Cells (%): 70%
  Population Normal (%): 94%
  Population Pyknosed Nuclei (%): 10%
  Population Tubulin-Different-Phenotype (%): 17%
  Total Cell Count: 510
[8]
  Population Apoptotic (%): 40%
  Population Fragmented Nuclei (%): 6%
  Population Healthy Nuclei (%): 82%
  Population Mitochondria Different-Phenotype (%): 41%
  Population Mitotic Cells (%): 59%
  Population Pyknosed Nuclei (%): 11%
  Population Tubulin-Different-Phenotype (%): 16%
  Total Cell Count: 471
[9]
  Population Apoptotic (%): 12%
  Population Fragmented Nuclei (%): 11%
  Population Healthy Nuclei (%): 80%
  Population Hoechst High Intensity Objects (%): 2%
  Population Membrane Permeable-Phenotype (%): 2%
  Population Mitochondria Different-Phenotype (%): 15%
  Population Mitotic Cells (%): 87%
  Population Normal (%): 97%
  Population Pyknosed Nuclei (%): 7%
  Population Tubulin-Different-Phenotype (%): 13%
  Total Cell Count: 1040
[10]
  Population Apoptotic (%): 17%
  Population Fragmented Nuclei (%): 12%
  Population Healthy Nuclei (%): 81%
  Population Hoechst High Intensity Objects (%): 1%
  Population Membrane Permeable-Phenotype (%): 0%
  Population Mitochondria Different-Phenotype (%): 17%
  Population Mitotic Cells (%): 82%
  Population Normal (%): 98%
  Population Pyknosed Nuclei (%): 6%
  Population Tubulin-Different-Phenotype (%): 10%
  Total Cell Count: 654
[11]
  Population Apoptotic (%): 28%
  Population Fragmented Nuclei (%): 13%
  Population Healthy Nuclei (%): 78%
  Population Hoechst High Intensity Objects (%): 2%
  Population Membrane Permeable-Phenotype (%): 0%
  Population Mitochondria Different-Phenotype (%): 17%
  Population Mitotic Cells (%): 71%
  Population Normal (%): 97%
  Population Pyknosed Nuclei (%): 8%
  Population Tubulin-Different-Phenotype (%): 8%
  Total Cell Count: 789
[12]
  Population Apoptotic (%): 42%
  Population Healthy Nuclei (%): 80%
  Population Hoechst High Intensity Objects (%): 4%
  Population Mitochondria Different-Phenotype (%): 25%
  Population Mitotic Cells (%): 57%
  Population Normal (%): 95%
  Population Pyknosed Nuclei (%): 6%
  Population Tubulin-Different-Phenotype (%): 12%
  Total Cell Count: 687
